Data published in article PMC5836847 (Clinical Pharmacology and Therapeutics, 2017).

Experiments:
[1] = Plasma pharmacokinetics of sildenafil and N-desmethyl-sildenafil; type: in vivo, human; settings: for AUCinf, Intrasubject CV / AUClast, Intrasubject CV / Cmax, Intrasubject CV: fixed effect model, sacubitril/valsartan + sildenafil vs. sildenafil alone; for Tmax (median time to reach maximum concentration): single-dose oral administration of sildenafil; for AUC(0-t): AUClast
Method in brief: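 Male hypertensive patients received single oral sildenafil 50 mg alone (Day 1), then again on Day 8 with sacubitril/valsartan 400 mg q.d. at steady state. Plasma sildenafil and N-desmethyl-sildenafil were profiled after each dose. Outputs were AUCinf, AUClast, T1/2, Cmax and Tmax. Log-transformed parameters went into a fixed-effect model with subject and treatment as factors; combination was test, sildenafil alone reference. Output was back-transformed GMR with 90% CI.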

[2] = cited from earlier work
[3] = Plasma pharmacokinetics of sacubitril/valsartan analytes at steady state; type: in vivo, human; settings: for AUCtau,ss, Intrasubject CV / Cmax,ss, Intrasubject CV: fixed effect model; for AUC / Cmax: male, human, oral, Mean ± SD; for AUC / Cmax / Tmax (time of peak concentrations): plasma; for AUC: AUCtau,ss, Sacubitril/valsartan alone (400 mg q.d., steady state, Day 7); for Cmax: Cmax,ss; for Tmax (time of peak concentrations): oral administration of sacubitril/valsartan, steady state
Method in brief: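 Male hypertensive patients took oral sacubitril/valsartan 400 mg q.d. on Days 3–7, with predose samples on Days 3–6. Plasma sacubitril, sacubitrilat and valsartan were profiled at steady state on Day 7 and on Day 8 with single-dose sildenafil 50 mg. Outputs were AUCtau,ss, Cmax,ss and Tmax,ss. Log-transformed parameters went into a fixed-effect model with subject and treatment as factors; combination was test, monotherapy reference. Output was back-transformed GMR with 90% CI.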

[4] = test system: patients with mild-to-moderate hypertension; assay: Safety assessments; type: in vivo, human; settings: for safety and tolerability: single-dose sildenafil 50 mg, sacubitril/valsartan 400 mg q.d., coadministration
Method in brief: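 Adverse events were recorded across three sequential periods in male hypertensive patients: single oral sildenafil 50 mg (Day 1), sacubitril/valsartan 400 mg q.d. (Days 3–7), and both together (Day 8). Events were graded by intensity and by suspected relation to study drug. They were summarised by treatment and visit/time, as number and percentage of subjects by body system and treatment.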

[5] = test system: patients with HFrEF; settings: cited from earlier work
[6] = test system: healthy subjects; settings: 40 mg and 80 mg doses; cited from earlier work
[7] = cited from earlier work; remark: listed apart in the source
[8] = sacubitril/valsartan and warfarin coadministered; cited from earlier work
[9] = 200 mg twice daily or 400 mg q.d., healthy individuals; cited from earlier work
[10] = plasma, Sacubitril/valsartan + Sildenafil (Day 8)
[11] = plasma, Sildenafil alone (50 mg single dose, Day 1)
[12] = plasma, Sildenafil alone (Day 1)
[13] = coadministration of sacubitril/valsartan and sildenafil vs. sacubitril/valsartan alone
[14] = 400 mg, Sacubitril/valsartan alone (Day 7)
[15] = Sacubitril/valsartan + Sildenafil (Day 8)

Row | AUCinf, Intrasubject CV [1] [%] | AUClast, Intrasubject CV [1] [%] | Cmax, Intrasubject CV [1] [%] | Tmax (median time to reach maximum concentration) ([1]; plasma) [h] | decrease in Cmax [3, 13] [%] | AUCtau,ss, Intrasubject CV [3] [%] | Cmax,ss, Intrasubject CV [3] [%] | AUC ([3]; 400 mg) [ng·h/mL] | Cmax [3, 14] [ng/mL] | Cmax [3, 15] [ng/mL] | Tmax (time of peak concentrations) [3] [h] | Molecule | safety and tolerability [4] | further results
1 | 15.9 | 16.4 | 26.7 | 1 | – | – | – | – | – | – | – | CCCc1nn(C)c2c(=O)[nH]c(-c3cc(S(=O)(=O)N4CCNCC4)ccc3OCC)nc12 [N‐desmethyl‐sildenafil] | – | decrease in Cmax ([1]; coadministration of sildenafil and sacubitril/valsartan vs. sildenafil alone): 14%; AUCinf, Adjusted geometric mean [1, 10]: 305 ng·h/mL; AUClast, Adjusted geometric mean [1, 10]: 278 ng·h/mL; AUClast, Mean ± SD [1, 10]: 305 ± 133 ng·h/mL; Cmax, Adjusted geometric mean [1, 10]: 75.9 ng/mL; Cmax, Mean ± SD [1, 10]: 84.6 ± 39.3 ng/mL; AUCinf, Mean ± SD [1, 11]: 359 ± 157 ng·h/mL; Cmax, Mean ± SD [1, 11]: 95.1 ± 32.5 ng/mL; AUCinf, Adjusted geometric mean [1, 12]: 327 ng·h/mL; AUClast, Adjusted geometric mean [1, 12]: 297 ng·h/mL; AUClast, Mean ± SD [1, 12]: 331 ± 152 ng·h/mL; Cmax, Adjusted geometric mean [1, 12]: 88.4 ng/mL; terminal half-life (T1/2) ([1]; plasma, sildenafil administered alone): 5.3 ± 1.6 h; terminal half-life (T1/2) ([1]; plasma, sildenafil coadministered with sacubitril/valsartan): 6.2 ± 1.9 h; share of sildenafil's pharmacological effects accounted for [2]: 20%; plasma concentration relative to parent compound ([2]; relative to sildenafil): ~40%; potency relative to parent compound ([2]; relative to sildenafil): ~50%
2 | – | – | – | – | 10 | 12.2 | 45.3 | 3400 ± 1000 | 2470 ± 865 | 2310 ± 1020 | 0.5 | CCOC(=O)[C@H](C)C[C@@H](Cc1ccc(-c2ccccc2)cc1)NC(=O)CCC(=O)O [Sacubitril] | – | –
3 | – | – | – | – | – | 3.75 | 13 | 143000 ± 26300 | 14900 ± 2250 | 14000 ± 2420 | 2.0 | C[C@H](C[C@@H](Cc1ccc(-c2ccccc2)cc1)NC(=O)CCC(=O)O)C(=O)O [Sacubitrilat] | – | –
4 | 23.4 | 23.4 | 35.5 | 0.5 | – | – | – | – | – | – | – | CCCc1nn(C)c2c(=O)[nH]c(-c3cc(S(=O)(=O)N4CCN(C)CC4)ccc3OCC)nc12 [Sildenafil] | generally safe and well‐tolerated | half-life ([1]; male, human, plasma, oral, 50 mg): 3.7 ± 1 h; AUC(0-t) ([1]; male, human, plasma, oral, 50 mg, Mean ± SD, plasma, Sildenafil alone (Day 1)): 587 ± 270 ng·h/mL; AUC(0-t) ([1]; male, human, plasma, oral, Mean ± SD, plasma, Sacubitril/valsartan + Sildenafil (Day 8)): 612 ± 297 ng·h/mL; Cmax ([1]; male, human, plasma, oral, Cmax, Mean ± SD, plasma, Sacubitril/valsartan + Sildenafil (Day 8)): 189 ± 99.6 ng/mL; suspected treatment-related AEs of moderate intensity ([4]; per study period): 1 AE; cardiac output ([5]; 50 mg sildenafil, patients with HFrEF): increased; safety and tolerability ([5]; sildenafil administered to patients with HFrEF): safe and well tolerated; duration of BP-lowering effect postdosing [6]: 5 h
5 | – | – | – | – | 39 | 28 | 32.6 | 33000 ± 12400 | 5300 ± 1750 | 3350 ± 1480 | 2.0 | CCCCC(=O)N(Cc1ccc(-c2ccccc2-c2nnn[nH]2)cc1)[C@H](C(=O)O)C(C)C [Valsartan] | – | decrease in AUC [3, 13]: 29%; intersubject variability in pharmacokinetic parameters [7]: 44%
6 | – | – | – | – | – | – | – | – | – | – | – | Sacubitril/valsartan | generally safe and well‐tolerated | impact on the pharmacokinetics of the CYP2C9 substrate warfarin [8]: no impact; time to achieve steady-state levels [9]: 3 days
